Measured values pooled from the literature.
Target: Adenosine receptor A2a (ADORA2A, Homo sapiens, UniProt P29274)

Structure (SMILES) | assay | setting | quantity | value
COCc1c(-c2cc3cc(C)cc(OC)c3s2)c2c(N)ncnn2c1CN1CCNC(=O)C1 | ligand displacement, radioligand | 10 µM | inhibition | 7%
Nc1ncc(-c2nc(N3CCOCC3)nc(N3CCOCC3)n2)c(C(F)F)n1 | cell-free assay, radioligand | 10 µM | remaining signal | 93.3%
CC(C)Cn1cnc2c(N)nc3ccccc3c21 | ligand displacement, radioligand | 10 µM | inhibition | 89%
OC[C@@]12C[C@@H]1[C@@H](n1cnc3c(NC(C4CCCC4)C4CCCC4)nc(Cl)nc31)[C@H](O)[C@@H]2O | ligand displacement, radioligand | 10 µM | inhibition | 24%
c1ccc(C(NCCNC(c2ccccc2)c2ccccc2)c2ccccc2)cc1 | cell-free assay | 10 µM | inhibition | 12%
O=C(Nc1cccnn1)N1CCN([C@@H]2CCOc3cc(C(F)(F)F)ccc32)CC1 | ligand displacement | 20 µM | inhibition | 15%
CCN(CC)CCCC[C@H](NC(=O)[C@H](CC(C)C)NC(=O)[C@H](C)NC(=O)[C@H](Cc1ccccc1)NC(=O)c1ccc(C(C)(C)C)cc1)C(=O)N[C@@H](CO)C(=O)OC | ligand displacement, radioligand | 10 µM | remaining binding | 102%
Clc1ccc2c(C3CCN(CCc4c[nH]c5ccccc45)CC3)c[nH]c2c1 | ligand displacement, radioligand | 10 µM | inhibition | -12%
OC[C@@]12C[C@@H]1[C@@H](n1cnc3c(NC(C4CCCC4)C4CCCC4)nc(Cl)cc31)[C@H](O)[C@@H]2O | ligand displacement, radioligand | 10 µM | inhibition | -12%
CC(C)N1CCC[C@H]1CNC(=O)c1cn(C2CCCC2)c(=O)c2c1c1ccccc1n2C | ligand displacement, radioligand | 10 µM | inhibition | 6%
C[C@H](C(=O)N[C@H]1COc2ccccc2[C@@H]1S(C)(=O)=O)c1ccc(F)cc1 | cell-free assay | 10 µM | inhibition | 1%
O=c1ccc2ccccc2o1 | ligand displacement, radioligand | 10 µM | inhibition | -4.26%
COc1ccc(S(=O)(=O)N2CCCCC2)cc1C | ligand displacement, radioligand | 10 µM | inhibition | < 30%
